In ChEMBL document CHEMBL1156417, “Transferable resistance to aminoglycosides by methylation of G1405 in 16S rRNA and to hydrophilic fluoroquinolones by QepA-mediated efflux in Escherichia coli” (2007):
Values after ≈ are worked out from the molar mass of the structure shown.

What follows are compounds tested on Escherichia coli (assay: microbe, parasite or virus in culture).
Type: functional

| SMILES | MIC |
| --- | --- |
| COc1c(N2CCNC(C)C2)c(F)cc2c(=O)c(C(=O)O)cn(C3CC3)c12 (stereo not given) [GATIFLOXACIN] | 0.016 µg/mL (≈ 0.0426 µM) |
| CC[n+]1c(-c2ccccc2)c2cc(N)ccc2c2ccc(N)cc21.[Br-] [HOMIDIUM BROMIDE] | 64 µg/mL |
| COc1c(N2C[C@@H]3CCCN[C@@H]3C2)c(F)cc2c(=O)c(C(=O)O)cn(C3CC3)c12 [MOXIFLOXACIN] | 0.032 µg/mL (≈ 0.0797 µM) |
| CCn1cc(C(=O)O)c(=O)c2ccc(C)nc21 [NALIDIXIC ACID] | 1.5 µg/mL (≈ 6.46 µM) |

Each compound was assayed on Escherichia coli (assay: Antibacterial activity against Escherichia coli C600Rif by Etest).
Type: functional
Procedure, shortened: (§1)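 MIC read by Etest on Mueller-Hinton agar after 24 h incubation. Strains were grown in brain heart infusion broth or on agar at 37°C. C600Rif served as the conjugation recipient and TOP10 as the transformation recipient.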

| SMILES | MIC |
| --- | --- |
| COc1c(N2CCNC(C)C2)c(F)cc2c(=O)c(C(=O)O)cn(C3CC3)c12 (stereo not given) [GATIFLOXACIN] | 0.023 µg/mL (≈ 0.0613 µM) |
| CC[n+]1c(-c2ccccc2)c2cc(N)ccc2c2ccc(N)cc21.[Br-] [HOMIDIUM BROMIDE] | 128 µg/mL |
| COc1c(N2C[C@@H]3CCCN[C@@H]3C2)c(F)cc2c(=O)c(C(=O)O)cn(C3CC3)c12 [MOXIFLOXACIN] | 0.064 µg/mL (≈ 0.159 µM) |
| CCn1cc(C(=O)O)c(=O)c2ccc(C)nc21 [NALIDIXIC ACID] | 2 µg/mL (≈ 8.61 µM) |

What follows are compounds tested on Escherichia coli (assay: Antibacterial activity against Escherichia coli C600Rif containing pIP1206 plasmid by Etest).
Type: functional
Procedure, shortened: as §1

| SMILES | MIC |
| --- | --- |
| COc1c(N2CCNC(C)C2)c(F)cc2c(=O)c(C(=O)O)cn(C3CC3)c12 (stereo not given) [GATIFLOXACIN] | 0.032 µg/mL (≈ 0.0852 µM) |
| CC[n+]1c(-c2ccccc2)c2cc(N)ccc2c2ccc(N)cc21.[Br-] [HOMIDIUM BROMIDE] | 128 µg/mL |
| COc1c(N2C[C@@H]3CCCN[C@@H]3C2)c(F)cc2c(=O)c(C(=O)O)cn(C3CC3)c12 [MOXIFLOXACIN] | 0.094 µg/mL (≈ 0.234 µM) |
| CCn1cc(C(=O)O)c(=O)c2ccc(C)nc21 [NALIDIXIC ACID] | 2 µg/mL (≈ 8.61 µM) |

The compounds below were run on Escherichia coli (assay: Antibacterial activity against Escherichia coli TOP10 by Etest).
Type: functional
Procedure, shortened: as §1

| SMILES | MIC |
| --- | --- |
| COc1c(N2CCNC(C)C2)c(F)cc2c(=O)c(C(=O)O)cn(C3CC3)c12 (stereo not given) [GATIFLOXACIN] | 0.003 µg/mL (≈ 0.00799 µM) |
| CC[n+]1c(-c2ccccc2)c2cc(N)ccc2c2ccc(N)cc21.[Br-] [HOMIDIUM BROMIDE] | 128 µg/mL |
| COc1c(N2C[C@@H]3CCCN[C@@H]3C2)c(F)cc2c(=O)c(C(=O)O)cn(C3CC3)c12 [MOXIFLOXACIN] | 0.004 µg/mL (≈ 0.00996 µM) |
| CCn1cc(C(=O)O)c(=O)c2ccc(C)nc21 [NALIDIXIC ACID] | 1.5 µg/mL (≈ 6.46 µM) |

The compounds below were run on Escherichia coli (assay: Antibacterial activity against Escherichia coli TOP10 in presence of 40 ug/ml efflux pump inhibitor 1-(1-naphthylmethyl)-piperazine by Etest).
Type: functional

| SMILES | MIC |
| --- | --- |
| COc1c(N2CCNC(C)C2)c(F)cc2c(=O)c(C(=O)O)cn(C3CC3)c12 (stereo not given) [GATIFLOXACIN] | 0.002 µg/mL |
| CC[n+]1c(-c2ccccc2)c2cc(N)ccc2c2ccc(N)cc21.[Br-] [HOMIDIUM BROMIDE] | 64 µg/mL |
| COc1c(N2C[C@@H]3CCCN[C@@H]3C2)c(F)cc2c(=O)c(C(=O)O)cn(C3CC3)c12 [MOXIFLOXACIN] | 0.002 µg/mL |
| CCn1cc(C(=O)O)c(=O)c2ccc(C)nc21 [NALIDIXIC ACID] | 1 µg/mL |

The compounds below were run on Escherichia coli (assay: Antibacterial activity against Escherichia coli TOP10 containing pIP1206 plasmid by Etest).
Type: functional
Procedure, shortened: as §1

| SMILES | MIC |
| --- | --- |
| COc1c(N2CCNC(C)C2)c(F)cc2c(=O)c(C(=O)O)cn(C3CC3)c12 (stereo not given) [GATIFLOXACIN] | 0.003 µg/mL (≈ 0.00799 µM) |
| CC[n+]1c(-c2ccccc2)c2cc(N)ccc2c2ccc(N)cc21.[Br-] [HOMIDIUM BROMIDE] | 128 µg/mL |
| COc1c(N2C[C@@H]3CCCN[C@@H]3C2)c(F)cc2c(=O)c(C(=O)O)cn(C3CC3)c12 [MOXIFLOXACIN] | 0.006 µg/mL (≈ 0.0149 µM) |
| CCn1cc(C(=O)O)c(=O)c2ccc(C)nc21 [NALIDIXIC ACID] | 1.5 µg/mL (≈ 6.46 µM) |

The compounds below were run on Escherichia coli (assay: Antibacterial activity against Escherichia coli TOP10 in presence of 50 ug/ml efflux pump inhibitor phenyl-arginine-beta-naphthylamide by Etest).
Type: functional

| SMILES | MIC |
| --- | --- |
| COc1c(N2CCNC(C)C2)c(F)cc2c(=O)c(C(=O)O)cn(C3CC3)c12 (stereo not given) [GATIFLOXACIN] | 0.002 µg/mL |
| CC[n+]1c(-c2ccccc2)c2cc(N)ccc2c2ccc(N)cc21.[Br-] [HOMIDIUM BROMIDE] | 64 µg/mL |
| COc1c(N2C[C@@H]3CCCN[C@@H]3C2)c(F)cc2c(=O)c(C(=O)O)cn(C3CC3)c12 [MOXIFLOXACIN] | 0.002 µg/mL |
| CCn1cc(C(=O)O)c(=O)c2ccc(C)nc21 [NALIDIXIC ACID] | 1 µg/mL |

The compounds below were run on Escherichia coli (assay: Antibacterial activity against Escherichia coli TOP10 containing pIP1206 plasmid in presence of 40 ug/ml efflux pump inhibitor 1-(1-naphthylmethyl)-piperazine by Etest).
Type: functional

| SMILES | MIC |
| --- | --- |
| COc1c(N2CCNC(C)C2)c(F)cc2c(=O)c(C(=O)O)cn(C3CC3)c12 (stereo not given) [GATIFLOXACIN] | 0.002 µg/mL |
| CC[n+]1c(-c2ccccc2)c2cc(N)ccc2c2ccc(N)cc21.[Br-] [HOMIDIUM BROMIDE] | 64 µg/mL |
| COc1c(N2C[C@@H]3CCCN[C@@H]3C2)c(F)cc2c(=O)c(C(=O)O)cn(C3CC3)c12 [MOXIFLOXACIN] | 0.002 µg/mL |
| CCn1cc(C(=O)O)c(=O)c2ccc(C)nc21 [NALIDIXIC ACID] | 1 µg/mL |

The compounds below were run on Escherichia coli (assay: Antibacterial activity against Escherichia coli C600Rif containing pIP1206 plasmid in presence of 50 ug/ml efflux pump inhibitor phenyl-arginine-beta-naphthylamide by Etest).
Type: functional

| SMILES | MIC |
| --- | --- |
| COc1c(N2CCNC(C)C2)c(F)cc2c(=O)c(C(=O)O)cn(C3CC3)c12 (stereo not given) [GATIFLOXACIN] | 0.012 µg/mL |
| CC[n+]1c(-c2ccccc2)c2cc(N)ccc2c2ccc(N)cc21.[Br-] [HOMIDIUM BROMIDE] | 64 µg/mL |
| COc1c(N2C[C@@H]3CCCN[C@@H]3C2)c(F)cc2c(=O)c(C(=O)O)cn(C3CC3)c12 [MOXIFLOXACIN] | 0.006 µg/mL |
| CCn1cc(C(=O)O)c(=O)c2ccc(C)nc21 [NALIDIXIC ACID] | 1.5 µg/mL |

What follows are compounds tested on Escherichia coli (assay: Antibacterial activity against Escherichia coli TOP10 containing pAT851 plasmid by Etest).
Type: functional
Procedure, shortened: as §1

| SMILES | MIC |
| --- | --- |
| COc1c(N2CCNC(C)C2)c(F)cc2c(=O)c(C(=O)O)cn(C3CC3)c12 (stereo not given) [GATIFLOXACIN] | 0.003 µg/mL (≈ 0.00799 µM) |
| CC[n+]1c(-c2ccccc2)c2cc(N)ccc2c2ccc(N)cc21.[Br-] [HOMIDIUM BROMIDE] | 128 µg/mL |
| COc1c(N2C[C@@H]3CCCN[C@@H]3C2)c(F)cc2c(=O)c(C(=O)O)cn(C3CC3)c12 [MOXIFLOXACIN] | 0.004 µg/mL (≈ 0.00996 µM) |
| CCn1cc(C(=O)O)c(=O)c2ccc(C)nc21 [NALIDIXIC ACID] | 1.5 µg/mL (≈ 6.46 µM) |

These compounds were tested on Escherichia coli (assay: Antibacterial activity against Escherichia coli C600Rif in presence of 50 ug/ml efflux pump inhibitor phenyl-arginine-beta-naphthylamide by Etest).
Type: functional

| SMILES | MIC |
| --- | --- |
| COc1c(N2CCNC(C)C2)c(F)cc2c(=O)c(C(=O)O)cn(C3CC3)c12 (stereo not given) [GATIFLOXACIN] | 0.016 µg/mL |
| CC[n+]1c(-c2ccccc2)c2cc(N)ccc2c2ccc(N)cc21.[Br-] [HOMIDIUM BROMIDE] | 128 µg/mL |
| COc1c(N2C[C@@H]3CCCN[C@@H]3C2)c(F)cc2c(=O)c(C(=O)O)cn(C3CC3)c12 [MOXIFLOXACIN] | 0.032 µg/mL |
| CCn1cc(C(=O)O)c(=O)c2ccc(C)nc21 [NALIDIXIC ACID] | 1.5 µg/mL |

Each compound was assayed on Escherichia coli (assay: Antibacterial activity against Escherichia coli TOP10 containing pIP1206 plasmid in presence of 50 ug/ml efflux pump inhibitor phenyl-arginine-beta-naphthylamide by Etest).
Type: functional

| SMILES | MIC |
| --- | --- |
| COc1c(N2CCNC(C)C2)c(F)cc2c(=O)c(C(=O)O)cn(C3CC3)c12 (stereo not given) [GATIFLOXACIN] | 0.002 µg/mL |
| CC[n+]1c(-c2ccccc2)c2cc(N)ccc2c2ccc(N)cc21.[Br-] [HOMIDIUM BROMIDE] | 64 µg/mL |
| COc1c(N2C[C@@H]3CCCN[C@@H]3C2)c(F)cc2c(=O)c(C(=O)O)cn(C3CC3)c12 [MOXIFLOXACIN] | 0.002 µg/mL |
| CCn1cc(C(=O)O)c(=O)c2ccc(C)nc21 [NALIDIXIC ACID] | 1 µg/mL |

What follows are compounds tested on Escherichia coli (assay: Antibacterial activity against Escherichia coli C600Rif in presence of 40 ug/ml efflux pump inhibitor 1-(1-naphthylmethyl)-piperazine by Etest).
Type: functional

| SMILES | MIC |
| --- | --- |
| COc1c(N2CCNC(C)C2)c(F)cc2c(=O)c(C(=O)O)cn(C3CC3)c12 (stereo not given) [GATIFLOXACIN] | 0.016 µg/mL |
| CC[n+]1c(-c2ccccc2)c2cc(N)ccc2c2ccc(N)cc21.[Br-] [HOMIDIUM BROMIDE] | 64 µg/mL |
| COc1c(N2C[C@@H]3CCCN[C@@H]3C2)c(F)cc2c(=O)c(C(=O)O)cn(C3CC3)c12 [MOXIFLOXACIN] | 0.032 µg/mL |
| CCn1cc(C(=O)O)c(=O)c2ccc(C)nc21 [NALIDIXIC ACID] | 1.5 µg/mL |

These compounds were tested on Escherichia coli (assay: Antibacterial activity against Escherichia coli TOP10 containing pAT851 in presence of 50 ug/ml efflux pump inhibitor phenyl-arginine-beta-naphthylamide by Etest).
Type: functional

| SMILES | MIC |
| --- | --- |
| COc1c(N2CCNC(C)C2)c(F)cc2c(=O)c(C(=O)O)cn(C3CC3)c12 (stereo not given) [GATIFLOXACIN] | 0.002 µg/mL |
| CC[n+]1c(-c2ccccc2)c2cc(N)ccc2c2ccc(N)cc21.[Br-] [HOMIDIUM BROMIDE] | 128 µg/mL |
| COc1c(N2C[C@@H]3CCCN[C@@H]3C2)c(F)cc2c(=O)c(C(=O)O)cn(C3CC3)c12 [MOXIFLOXACIN] | 0.002 µg/mL |
| CCn1cc(C(=O)O)c(=O)c2ccc(C)nc21 [NALIDIXIC ACID] | 1 µg/mL |

The compounds below were run on Escherichia coli (assay: Antibacterial activity against Escherichia coli TOP10 containing pAT851 in presence of 40 ug/ml efflux pump inhibitor 1-(1-naphthylmethyl)-piperazine by Etest).
Type: functional

| SMILES | MIC |
| --- | --- |
| COc1c(N2CCNC(C)C2)c(F)cc2c(=O)c(C(=O)O)cn(C3CC3)c12 (stereo not given) [GATIFLOXACIN] | 0.002 µg/mL |
| CC[n+]1c(-c2ccccc2)c2cc(N)ccc2c2ccc(N)cc21.[Br-] [HOMIDIUM BROMIDE] | 64 µg/mL |
| COc1c(N2C[C@@H]3CCCN[C@@H]3C2)c(F)cc2c(=O)c(C(=O)O)cn(C3CC3)c12 [MOXIFLOXACIN] | 0.002 µg/mL |
| CCn1cc(C(=O)O)c(=O)c2ccc(C)nc21 [NALIDIXIC ACID] | 1 µg/mL |
